TDP2 inh: blocks human TDP2 phosphodiesterase activity; O95551; recombinant TDP2, T5PNP hydrolysis, p-nitrophenol absorbance 415 nm; inhibition, % at 12.8 µM; hit rate 0.34% among 370,000; AID 720702;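 active = inhibition above the mean of all tested compounds plus 3 SD, set per campaign, cut at about 25% in these data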
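System – recombinant human TDP2 · Amount – 120 nM TDP2 per well · Buffer or medium – Mg2+-containing Tris-HCl buffer, pH 7.5 · Reagent – T5PNP substrate, 5 mM · Dosing – 12.8 µM single point, 1% DMSO · Incubation – 2 h at 37 °C · Measured by – epi absorbance · Read-out basis – percent inhibition · Benchmarks – high control without enzyme, low control DMSO plus TDP2 · Repeats – singlicate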
UHRF1 MBD2 ctr: blocks human UHRF1 binding to methylated DNA; Q96T88; inhibition, % at 4.4 µM; hit rate 0.75% among 370,000; UHRF1 binding to methylated oligo, TR-FRET; in the data active = inhibition above about 21%;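 also: UHRF1 SRA domain binding a hemimethylated CpG hairpin DNA probe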
Rin1-Abl PPI inh: inhibitors of human Rin1-Abl protein interaction; P00519+Q13671; TR-FRET Rin1/Abl binding, biochemical; inhibition, % at 7.35 µM; hit rate 0.4% among 360,000; AID 588664; in the data active = inhibition above about 5%, passing the limit was not always enough
Target sequence (P00519 whole entry, looked up): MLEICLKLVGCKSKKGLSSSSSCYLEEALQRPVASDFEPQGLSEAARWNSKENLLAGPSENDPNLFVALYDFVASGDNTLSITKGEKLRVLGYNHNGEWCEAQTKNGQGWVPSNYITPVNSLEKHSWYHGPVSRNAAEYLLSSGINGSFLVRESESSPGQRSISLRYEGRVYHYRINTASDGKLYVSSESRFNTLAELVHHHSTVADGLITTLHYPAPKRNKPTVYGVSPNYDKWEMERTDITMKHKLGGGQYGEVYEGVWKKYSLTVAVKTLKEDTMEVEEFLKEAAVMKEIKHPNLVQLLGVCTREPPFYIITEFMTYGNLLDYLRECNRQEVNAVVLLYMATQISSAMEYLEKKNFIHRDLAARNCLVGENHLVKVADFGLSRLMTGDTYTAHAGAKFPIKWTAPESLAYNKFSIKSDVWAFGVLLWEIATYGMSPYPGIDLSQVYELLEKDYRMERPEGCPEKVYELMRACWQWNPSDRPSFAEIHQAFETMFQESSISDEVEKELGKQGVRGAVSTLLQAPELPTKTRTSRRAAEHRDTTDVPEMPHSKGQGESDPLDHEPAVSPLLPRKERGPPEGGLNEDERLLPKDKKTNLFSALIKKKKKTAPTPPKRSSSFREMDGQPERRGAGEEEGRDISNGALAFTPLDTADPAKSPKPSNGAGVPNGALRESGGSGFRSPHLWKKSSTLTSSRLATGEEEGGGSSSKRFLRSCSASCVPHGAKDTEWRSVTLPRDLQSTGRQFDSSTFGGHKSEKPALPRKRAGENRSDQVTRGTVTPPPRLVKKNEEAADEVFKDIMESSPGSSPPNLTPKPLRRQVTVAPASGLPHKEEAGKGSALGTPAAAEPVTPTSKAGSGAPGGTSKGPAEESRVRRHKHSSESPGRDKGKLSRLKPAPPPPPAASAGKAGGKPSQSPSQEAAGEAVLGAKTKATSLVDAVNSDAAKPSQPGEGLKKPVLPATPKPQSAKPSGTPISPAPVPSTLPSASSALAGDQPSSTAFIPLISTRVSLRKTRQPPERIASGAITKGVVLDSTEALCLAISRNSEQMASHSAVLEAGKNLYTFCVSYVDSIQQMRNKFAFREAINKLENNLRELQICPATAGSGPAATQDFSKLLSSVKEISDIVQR
Target sequence (Q13671 whole entry, looked up): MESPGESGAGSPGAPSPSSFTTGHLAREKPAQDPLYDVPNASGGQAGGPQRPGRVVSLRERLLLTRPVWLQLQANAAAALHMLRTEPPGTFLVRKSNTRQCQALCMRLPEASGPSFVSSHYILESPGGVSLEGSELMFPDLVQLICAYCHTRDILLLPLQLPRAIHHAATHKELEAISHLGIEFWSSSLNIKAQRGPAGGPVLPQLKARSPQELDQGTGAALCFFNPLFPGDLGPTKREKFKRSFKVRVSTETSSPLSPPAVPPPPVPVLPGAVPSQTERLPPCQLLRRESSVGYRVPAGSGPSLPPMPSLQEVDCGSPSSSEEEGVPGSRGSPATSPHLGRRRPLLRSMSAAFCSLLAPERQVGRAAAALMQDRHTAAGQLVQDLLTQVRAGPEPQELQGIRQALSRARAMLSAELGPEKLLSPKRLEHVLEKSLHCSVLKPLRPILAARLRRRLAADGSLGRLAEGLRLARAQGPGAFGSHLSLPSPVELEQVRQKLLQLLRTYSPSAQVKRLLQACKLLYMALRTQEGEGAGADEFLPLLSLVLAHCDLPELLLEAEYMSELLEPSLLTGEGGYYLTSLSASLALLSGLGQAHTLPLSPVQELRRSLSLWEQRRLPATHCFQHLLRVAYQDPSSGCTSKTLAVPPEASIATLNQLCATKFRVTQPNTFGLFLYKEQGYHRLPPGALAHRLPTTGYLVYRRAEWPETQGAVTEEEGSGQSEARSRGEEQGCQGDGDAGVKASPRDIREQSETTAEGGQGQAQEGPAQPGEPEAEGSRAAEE
LEDGF integ inh: blocks HIV-1 LEDGF/p75-dependent DNA integration; hit rate 0.64% among 370,000; TR-FRET IN-LEDGF/p75 DNA integration, Eu/Cy5; inhibition, % at 3.7 µM;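 active = inhibition above the screen-wide mean plus 3 SD, cut at about 13% in these data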;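 also: signal is the Cy5 over europium emission ratio at 671 and 618 nm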
MBD2 inh: MBD2-methylated oligo binding inhibition | Q9UBB5 | TR-FRET, MBD2 binding to methylated oligonucleotide | inhibition, % at 4.4 µM | hit rate 0.31% among 370,000 | AID 686964; in the data active = inhibition above about 13%
Each line names hits and unclear results; the compound was inactive in the other large screens. In the library only some 1.9% were active in any assay of this set; here they are far more common.

CCOC(=O)c1nc2cc3n(c(C)c-2c1C)C(C)C(C)=C3C (configuration not stated)	UHRF1 MBD2 ctr 23
COc1ccc(-n2c(Cc3cccn3C)nnc2SCC(=O)Nc2cccc(Cl)c2)cc1	none
Cc1cc(CSc2ccccc2)ccc1NC(=O)c1ccc(Br)cc1	UHRF1 MBD2 ctr 32.6
COc1cccc2c1NC(C(=O)O)C1CC=CC21 (configuration not stated)	Rin1-Abl PPI inh 7.6 (no result: TDP2 inh, UHRF1 MBD2 ctr, LEDGF integ inh, MBD2 inh)
CNC(=S)Nc1cc(OC)c(NC(=O)c2ccco2)cc1OC	UHRF1 MBD2 ctr 42.8
CCCc1cc(=O)[nH]c(SCC(=O)NC)n1	none
Oc1ccc(N=Cc2ccc(-c3cccs3)s2)cc1	LEDGF integ inh 46.6
Cc1nc2ccccc2n1CCc1nc2c3ccccc3nc(=S)n2[nH]1	UHRF1 MBD2 ctr 22
CCCCN1CCN(C(=O)c2cn(C(C)c3ccccc3)nn2)CC1 (configuration not stated)	none (no result: Rin1-Abl PPI inh)
CC(=O)Nc1ccccc1OCC(=O)NC(C)c1ccccc1 (configuration not stated)	UHRF1 MBD2 ctr 22
O=C(NC1CCCCN(Cc2cccc(Cl)c2)C1=O)c1ccc(F)c(F)c1 (configuration not stated)	none (no result: Rin1-Abl PPI inh)
CCOC(=O)c1ccc(NC(=O)c2cc3ccccc3o2)cc1	UHRF1 MBD2 ctr 25.5
O=C(Nn1cnnc1)c1ccc(Cl)c([N+](=O)[O-])c1	UHRF1 MBD2 ctr 24.7
CC(=O)CC[C@H]1CC[C@]2(CCCN(C(=O)C3CCCCC3)C2)O1	none (no result: Rin1-Abl PPI inh)
CC(C)Cc1nnc(NC(=O)CCC(=O)Nc2ccc(Cl)cc2)s1	none
Cc1ccccc1S(=O)(=O)Nc1cccnc1	none
CCCCN1CC(COCc2ccccc2)Oc2cccc(Oc3ccc(SC)c(C)c3)c2S1(=O)=O (configuration not stated)	UHRF1 MBD2 ctr 23 (no result: Rin1-Abl PPI inh)
c1ccc(CNC2CCC23CCC(c2ccccc2)CC3)cc1 (configuration not stated)	UHRF1 MBD2 ctr 81 (no result: Rin1-Abl PPI inh)
COC(=O)c1ccc(Cn2cnc3c(cnn3-c3ccc(F)cc3)c2=O)o1	none
CCOc1ccc2c(c1)[nH]c(=S)n2C	UHRF1 MBD2 ctr 39
C=CCn1c(SCC(N)=O)nnc1-c1cnccn1	UHRF1 MBD2 ctr 74
COc1ccc(OC)c(S(=O)(=O)N(CCc2ccc(OC)c(OC)c2)Cc2cccs2)c1	none (no result: Rin1-Abl PPI inh)
CCNC(=O)COC(=O)/C=C/c1cccc([N+](=O)[O-])c1	none
Nc1nc(Cn2nnc(-c3ccccc3Cl)n2)nc(N2CCOCC2)n1	UHRF1 MBD2 ctr 29
O=C(N[C@H](C(=O)N1CCC[C@H]1C(=O)NCCc1ccccc1Cl)c1ccccc1)c1ccco1	none (no result: Rin1-Abl PPI inh)
O=C(NC1(C(F)(F)F)N=C(c2ccccc2)NC1=O)c1ccccc1 (configuration not stated)	none
Cc1ccc(C(=O)Nn2cnnc2)cc1Cl	none
O=[N+]([O-])c1cccc(COc2cccc(CN3CCCC3)c2)c1	none
Cc1ccc(NC(=O)CC2SCCNC2=O)cc1Cl (configuration not stated)	none
Cc1nc(CNS(=O)(=O)c2cccc(F)c2)cs1	none
O=C(CC12CC3CC(CC(C3)C1)C2)N1CCOCC1	none
CCOc1cc(NC(=O)c2ccco2)c(OCC)cc1NC(=O)CCc1ccccc1OC	LEDGF integ inh 15.4
COC(=O)c1ccc(NC(=O)C2CCCN2C(=O)OCc2ccccc2)cc1 (configuration not stated)	UHRF1 MBD2 ctr 23.8
Cc1cc(C)c(C)c(S(=O)(=O)N2CCN(C(=O)c3ccccc3OCc3c(C)noc3C)CC2)c1C	UHRF1 MBD2 ctr 28
N#C/C(=C\c1c(N2CCCCCC2)nc2ccccn2c1=O)C(=O)NC1CCS(=O)(=O)C1 (configuration not stated)	UHRF1 MBD2 ctr 24.4
CC(=O)NC1(C(F)(F)F)N=C(c2ccccc2)NC1=O (configuration not stated)	UHRF1 MBD2 ctr 23
COc1ccc(-c2nnc(SCC(=O)NN=C(C)c3cccc4ccccc34)n2-c2ccccc2)cc1	none (no result: Rin1-Abl PPI inh)
C#CCOCCOCCOCCNc1nc(N2CCN(C(=O)CCCCCCCCCCNC(=O)[C@H](CCCCN)n3cc(C)nn3)CC2)nc(N2CCN(C(=O)CCCCCCCCCCNC(=O)[C@@H]([C@H](C)CC)n3cc(CCCCCN)nn3)CC2)n1	Rin1-Abl PPI inh 12 (no result: TDP2 inh, UHRF1 MBD2 ctr, LEDGF integ inh, MBD2 inh)
CC(c1ccccc1)N(CCC(c1ccccc1)C1CCOC(C)(C)C1)C(=O)c1ccco1 (configuration not stated)	none
C#CCOCCOCCOCCNc1nc(N2CCN(C(=O)[C@H](CCC(=O)O)n3cc([C@@H](N)CCCCN)nn3)CC2)nc(N2CCN(C(=O)[C@H](CCC(=O)O)n3cc([C@@H](N)CCCCN)nn3)CC2)n1	none
COc1ccc(-n2c(C)cc(C(=O)CCl)c2C)cc1	UHRF1 MBD2 ctr 24
COC(=O)C1=C(C)N(Cc2ccccc2C(F)(F)F)C(=NCc2ccccc2)NC1c1ccc(Cl)cc1 (configuration not stated)	none (no result: Rin1-Abl PPI inh)
CN1CCN(C(=O)OC2CC3CC2[C@H]2CCCCN2C3=O)CC1 (some centres not stated)	UHRF1 MBD2 ctr 21 (no result: Rin1-Abl PPI inh)
C#CCN1CC(N(C)CCOC(=O)c2ccc(F)cc2)CS1(=O)=O (configuration not stated)	none (no result: Rin1-Abl PPI inh)
CN1CCC(N2CCN(C3CN(Cc4cn(Cc5ccc(F)cc5)nn4)S(=O)(=O)C3)CC2)CC1 (configuration not stated)	none (no result: Rin1-Abl PPI inh)
COc1cccc(CN(Cc2cccnc2)S(=O)(=O)c2ccc(-n3cnnn3)c(C)c2)c1	UHRF1 MBD2 ctr 21
CC(C)Cc1nnc(NC(=O)CCS(=O)(=O)c2ccc(Cl)cc2)s1	UHRF1 MBD2 ctr 24
Cc1ccc(S(=O)(=O)NCC2CCC(C(=O)NCc3ccc4c(c3)OCO4)CC2)cc1 (configuration not stated)	none
CCOC(=O)c1c(C)[nH]c(C)c1S(=O)(=O)NCCN1CCN(c2cc(Cl)ccc2C)CC1	UHRF1 MBD2 ctr 58.0

Source: PubChem BioAssay (The Scripps Research Institute Molecular Screening Center)
